The list is not random: actives were taken first. Their share in the collection is about 1.5%.
DAGLB inh – blocks human DAGLB lipase activity; inhibition, % at 5.17 µM; actives 0.059% (n = 340,000); Q8NCG7; HEK293T DAGLB membrane lysate, EnzChek fluorogenic substrate; in the data active = inhibition above about 34%;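 note: 0% = enzyme with vehicle and 100% = wells lacking enzyme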
TCR CD3 inh – inhibitors of human TCR-CD3 interaction | actives 0.37% (n = 360,000) | inhibition, % at 9.4 µM | TAMRA-labeled TCR probe fluorescence, biochemical | AID 651800;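 note: recombinant mutant TCR 2C K166C tagged with TAMRA read by polarization; 0% = receptor in buffer alone and 100% = receptor with positive control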
HTRA1 inhibitor – HTRA1 (human) protease inhibition; AID 504803; inhibition, % at 5.96 µM; recombinant HTRA1, FP-rhodamine activity-based probe, fluorescence polarization; actives 0.5% (n = 340,000); in the data active = inhibition above about 36%;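 note: 0% = enzyme with DMSO and 100% = wells lacking enzyme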
SIAE primary – human SIAE inhibition, primary screen; actives 0.69% (n = 370,000); Q9HAT2; inhibition, % at 9.66 µM; SIAE FP-Rh probe binding, fluorescence polarization;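 active = inhibition above a cutoff: mean of compounds within the control limits plus 3 SD of those, cut at about 17% in these data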;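 note: 0% = plate median of compound wells and 100% = probe without SIAE protein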
mABHD4 FP – inhibits mouse alpha/beta hydrolase domain 4; purified mABHD4, FP-Rh probe fluorescence polarization; inhibition, % at 8.92 µM; actives 0.54% (n = 370,000); Q8VD66; AID 720543;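 active = inhibition exceeding the mean over every tested compound plus 3 SD, cut at about 30% in these data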;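 note: 0% = plate median of compound wells and 100% = S159A mutant with DMSO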
Target sequence (Q8VD66 whole entry, looked up, the tested form may be a part): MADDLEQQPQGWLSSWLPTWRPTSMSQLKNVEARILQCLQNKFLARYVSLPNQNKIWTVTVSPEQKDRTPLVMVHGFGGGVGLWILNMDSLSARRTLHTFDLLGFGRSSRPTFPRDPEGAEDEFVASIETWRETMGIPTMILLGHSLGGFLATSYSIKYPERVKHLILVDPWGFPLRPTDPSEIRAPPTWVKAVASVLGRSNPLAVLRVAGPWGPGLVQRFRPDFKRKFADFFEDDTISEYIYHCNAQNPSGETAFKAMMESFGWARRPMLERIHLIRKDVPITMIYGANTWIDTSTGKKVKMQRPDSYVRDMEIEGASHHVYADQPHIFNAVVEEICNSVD
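System: mouse ABHD4 enzyme, wild type / Medium: HEPES pH 7.0, NaCl, Pluronic buffer / Reagent: FP-Rh activity-based fluorescent probe / Control set: S159A mutant high control, sample median low control / Detection: fluorescence polarization with parallel and perpendicular emission, 525/598 nm / Schedule: 45 min + 60 min at 25 °C / Compound dosing: 8.92 µM, single dose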
BSA probe FL – interferes with TAMRA-BSA probe, flagging TCR-CD3 hits; shares compounds with TCR CD3 inh; TAMRA-labeled BSA probe fluorescence counterscreen; inhibition, % at 9.4 µM; actives 10% (n = 1,200); in the data active = inhibition above about 23%;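 note: 0% = buffer low control and 100% = reference high control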
TCR-CD3 conf – confirmation of human TCR-CD3 interaction inhibitors; shares compounds with TCR CD3 inh; TAMRA-labeled TCR probe fluorescence binding assay; inhibition, % at 9.4 µM; actives 48% (n = 1,200)
Active calls of the source: *; . = not tested or not shown; ! = not confirmed by another sample. Cut-off read from the data, not from the text of the source, unless noted: active = inhibition above about 19%; inactive = the rest.

SMILES	DAGLB inh	TCR CD3 inh	HTRA1 inhibitor	SIAE primary	mABHD4 FP	BSA probe FL	TCR-CD3 conf
N#CCC(=O)Nc1ccc(C(=O)NCCC(c2ccccc2)c2ccccc2)cc1	1	21*	-54	-33	3	3	4
COc1ccc(C(=O)Nc2nnc(CC(=O)N/N=C/c3ccc(O)cc3O)s2)cc1	-28	23*	7	10	-3	-6	35*
Cc1ccc(S(=O)(=O)CCC(=O)Oc2ccc3c(C)cc(=O)oc3c2)cc1	-3	23*	-1	11	2	-8	0
Cc1cc(C(=O)N/N=C/c2c(CO)cnc(C)c2O)c2ccccc2n1	1	23*	-4	-4	5	-13	10
Cn1nnc(NC(=S)NC(=O)/C=C/c2ccco2)n1	3	19*	14	-3	21	-7	-1
O=C(NNc1ccccc1[N+](=O)[O-])Nc1ccc(Cl)c(Cl)c1	-1	-3	-23	-18	-21	.	.
CCOC(=O)N1C2CCC(C2)N1C(=O)OCC	0	2	6	-9	1	.	.
CN(C)S(=O)(=O)c1cccc(NC(=O)COC(=O)c2cccc(S(=O)(=O)N3CCc4ccccc4C3)c2)c1	-3	42*	-32	-7	-43	26*	54*
CCN1CCN(Cc2ccc(NC(=O)c3ccc(C)c(NC(=O)c4c[nH]c5cc(C(F)(F)F)ccc5c4=O)c3)cc2C(F)(F)F)CC1	-3	24*	-72	2	-33	11	21*!
O=C(Nc1ccc(Cl)c(Cl)c1)Oc1ccc(NC(=O)c2ccco2)cc1	3	40*	-30	-132	-57	4	15
CCNc1nc(NC(C)C)nc(N(C#N)CC(=O)OC)n1	-1	22*	3	5	-8	4	4
CCCC(=O)N1CCC[C@]2(CC[C@@H](CCC(=O)OCC)O2)C1	.	.	.	-2	-5	.	.
CC(=O)c1ccc(-c2cc(C(C)=O)c3n(c2=O)CCC3)cc1	.	.	.	-2	4	.	.
COc1ccc(N(CC(=O)Nc2ccc(F)c(F)c2)S(=O)(=O)c2c(C)n[nH]c2C)cc1	-2	28*	-13	-8	0	0	3
COc1cccc(C(=O)NCC2CCN(C(=O)C(=O)c3cc4ccccc4o3)CC2)c1	.	-4	.	0	-7	.	.
O=C(N/N=C/c1cc(Cl)cc([N+](=O)[O-])c1O)c1ccc2c(c1)OCO2	3	41*	25	11	21	-18	47*
COC(=O)[C@]12C[C@H](CC(=O)NCCCN3CCCC3=O)C(=O)N(Cc3ccccc3)C1=C[C@H](C(C)(C)C)O[C@@H]2C	.	0	.	-3	1	.	.
Cc1ccccc1OCc1nc(-c2ccc(NC(=O)c3cccs3)cc2)no1	-7	28*	-34	-6	-18	-8	-7
COc1ccc(C(=O)NNC(=O)COc2ccc(Cl)cc2)c(OC)c1	1	25*	17	10	-1	-20	24*
Cc1cc(C)c(NC(=O)Nc2ccc3c(c2)OCO3)c(C)c1	1	9	-2	-5	0	.	.
Cc1nc2ccccc2c(=O)n1/N=C/c1c(O)ccc2ccccc12	1	24*	5	4	5	-9	8
COC(=O)[C@]12C[C@H](CC(=O)NCC3CCCCC3)C(=O)N(Cc3ccc4c(c3)OCO4)C1=C[C@H](C(C)(C)C)O[C@@H]2C	.	1	.	1	3	.	.
O=C1C=C(Nc2ccccc2)C(=O)c2ccccc21	26	4	17	-2	19	.	.
CCOC(=O)CC1(O)CSc2nc(N)cc(=O)n21 (configuration not stated)	.	-2	.	10	2	.	.
N#Cc1c(N(CCO)CCO)nc(N)c2c(N)nc3c(c12)CC(=O)N3CC1CCCO1 (configuration not stated)	4	25*	2	0	8	7	7
SMILES	DAGLB inh	TCR CD3 inh	HTRA1 inhibitor	SIAE primary	mABHD4 FP	BSA probe FL	TCR-CD3 conf
COc1ccc(-n2c(SCC(=O)Nc3ccc(OCc4ccccc4)cc3)nnc2-c2ccc(C)cc2)cc1	.	.	.	-1	-5	.	.
COc1ccccc1/C=N/NC(=O)c1ccc(N(C)S(=O)(=O)c2ccccc2)cc1	-5	23*	-33	-12	-4	10	10
CCOC(=O)CCc1n[nH]c(=O)[nH]c1=O	-1	-3	3	5	0	.	.
COc1ccc([N+](=O)[O-])cc1NC(=S)NC(NC(=O)C(c1ccccc1)c1ccccc1)C(Cl)(Cl)Cl (configuration not stated)	1	74*	-83	-66	-89	33*	59*
CCc1cccc(-n2c(C)cc(O)cc2=O)c1	.	-2	.	5	4	.	.
COc1cc(-c2cc(=O)c3c(O)cc(O)cc3o2)cc(OC)c1OC	.	7	.	-13	0	.	.
COc1ccc(NC(=O)CSCC(=O)Nc2sccc2C#N)cc1	4	21*	11	6	23	9	5
Cc1ccc(/C(O)=C/C(=O)C(=O)NNC(=O)C(O)(c2ccccc2)c2ccccc2)cc1	13	2	22	-7	2	.	.
O=C(Nc1ccc2c(c1)OCO2)C1COc2ccccc2O1 (configuration not stated)	-12	48*	4	7	-1	-1	-2
Cc1ccc(C2C3=C(CC(C)(C)CC3=O)OC3=C2C(=O)CC(C)(C)C3)cc1	1	-8	1	4	10	.	.
CC(C)S(=O)(=O)N[C@@H]1c2cc3c(cc2[C@H](c2ccccc2)[C@H]1C)OCO3	.	-6	.	9	12	.	.
CC(C)CC1NC(=O)c2ccc(Cl)cc2-n2c1nc1cc(F)ccc1c2=O (configuration not stated)	.	170*	.	0	-10	5	-2
FC(F)(F)c1nnc2ccc(N3CCCCC3)nn12	.	1	.	-1	6	.	.
C[C@H](O)[C@@H]1CN2CCc3ccc(-c4ccc5c(c4)OCO5)cc3[C@@H]2C[C@@H]1N(C)C(=O)c1ccco1	.	-1	.	5	-6	.	.
COC(=O)Nc1ccc(S(=O)(=O)NNC(=O)c2c(O)c3ccccc3n(C)c2=O)cc1	6	56*	2	-32	3	-3	25*
N#C/C(=C\c1ccc(O)c(O)c1)C(=O)c1ccc(O)c(O)c1	12	23*	34	11	24	12	72*
Cc1cc(Br)cc(/C=N/NC(=O)c2ccc3c(c2)OCO3)c1O	-1	29*	26	5	4	-12	34*
CCOC(=O)C1=CCN(S(=O)(=O)c2ccccc2Br)C1c1ccc(Cl)cc1 (configuration not stated)	.	-2	.	-3	-6	.	.

Screening data deposited in PubChem by The Scripps Research Institute Molecular Screening Center.
